Results on 16 compounds are retold here after ChEMBL document CHEMBL4118275, “Synthesis of coumarin derivatives and their cytoprotective effects on t-BHP-induced oxidative damage in HepG2 cells” (Bioorg Med Chem Lett, 2018).

Usually EC50 stands for the midpoint of the concentration-response curve.

The test system of data set [1] is HepG2. Description: Cytotoxicity against human HepG2 cells at 10 uM. The conditions noted are these: hepg2, 10 µM. Type of data set: cell-based.
Data set [2] relates to HepG2. Description: Cytoprotective activity against 100 uM t-BHP-induced oxidative stress in human HepG2 cells assessed as cell viability preincubated for 1 hr followed by t-BHP addition measured after 3 hrs by CCK-8 assay (reference value: 22%). Type of data set: functional.
A short description of data set [3]: Antioxidant activity assessed as DPPH radical scavenging activity measured after 30 mins. Type of data set: functional. Summed up: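 DPPH radical scavenging was measured, and activity is given as EC50 in μM.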
(DPPH is a stable violet radical that fades when it is reduced.)

The test system of data set [4] is HepG2. Description: Cytoprotective activity against 1 mM t-BHP-induced oxidative stress in human HepG2 cells assessed as cell viability preincubated for 1 hr followed by t-BHP addition measured after 3 hrs by CCK-8 assay. Type of data set: functional. On the technique in general: Formazan colour is commonly taken as a measure of viable cells.
The subject of data set [5] is HepG2. Description: Cytoprotective activity against 100 uM t-BHP-induced cell damage in human HepG2 cells assessed as increase in mitochondrial membrane potential preincubated for 1 hr followed by t-BHP addition measured after 3 hrs by rhodamine 123 staining based fluorescence microscopy. Type of data set: functional. Summed up:
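HepG2 cells were pretreated with sample, then exposed to 100 μM t-BHP and stained with Rhodamine 123. Mitochondrial membrane potential was judged from fluorescence microscopy images against untreated control and t-BHP-only cells.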

Structures are written as SMILES. Calls of active or inactive are those of the source. No cut-off for these calls is given here.

`CC(C)(O)C1Cc2c(ccc3ccc(=O)oc23)O1` (stereo not given): the Activity result in data set [1] was “Non-Toxic”. Moreover, the result in data set [2] was inactive.
In the same order, the values of `CC1(C)Oc2cc3oc(=O)ccc3cc2CC1OC(=O)/C=C/c1ccc(O)cc1` (stereo not given) are “Non-Toxic” and “inactive”.
In the same order, the values of `COc1ccc(/C=C/C(=O)OC2Cc3c(ccc4ccc(=O)oc34)OC2(C)C)cc1` (stereo not given) are “Non-Toxic” and “inactive”.
On the same counts, the results for `CC1(C)Oc2cc3oc(=O)ccc3cc2CC1O` (stereo not given) are “Non-Toxic” and “inactive”.
For the compound `COC(=O)/C=C/c1ccc(O)c(O)c1` [METHYLCAFFEATE], in data set [3], the EC50 was 1500 nM. The Activity in data set [2] came to 31%.
Turning to `CC1(C)Oc2ccc3ccc(=O)oc3c2CC1OC(=O)/C=C/c1ccc(O)c(O)c1` (stereo not given), the Activity entry in data set [1] is recorded as “Non-Toxic”; in data set [4], 39%; in data set [2] it was 86%. In data set [3], the EC50 is 3060 nM. Moreover, the result in data set [5] was Active.
For the compound `O=c1c(O)c(-c2ccc(O)c(O)c2)oc2cc(O)cc(O)c12` [QUERCETIN], in data set [3], the EC50 came to 170 nM. Besides, in data set [2], the Activity was 62%.
`CC1(C)Oc2ccc3ccc(=O)oc3c2CC1OC(=O)/C=C/c1ccccc1` (stereo not given): the Activity result in data set [1] is “Non-Toxic”. The result in data set [2] was inactive.
Consider `CC(C)(OC(=O)/C=C/c1ccc(O)cc1)C1Cc2cc3ccc(=O)oc3cc2O1` (stereo not given), for which the Activity result in data set [1] is “Non-Toxic”. Further, in data set [2], the outcome was inactive.
`CC(C)(O)C1Cc2cc3ccc(=O)oc3cc2O1` (stereo not given): in data set [1], the Activity result is listed as “Non-Toxic”. The result in data set [2] was inactive.
In the same order, the values of `COc1ccc(/C=C/C(=O)OC2Cc3c(ccc4ccc(=O)oc34)OC2(C)C)cc1OC` (stereo not given) are “Non-Toxic” and “inactive”.
With `CC1(C)Oc2ccc3ccc(=O)oc3c2CC1OC(=O)/C=C/c1ccc(O)cc1` (stereo not given), in data set [1], the Activity result is reported as “Non-Toxic”. Further, the outcome in data set [2] was inactive.
In the case of `COc1cc(/C=C/C(=O)OC2Cc3c(ccc4ccc(=O)oc34)OC2(C)C)cc(OC)c1OC` (stereo not given), the Activity entry in data set [1] is reported as “Non-Toxic”. Moreover, the outcome in data set [2] was inactive.
Consider `COc1cc(/C=C/C(=O)OC2Cc3c(ccc4ccc(=O)oc34)OC2(C)C)ccc1O` (stereo not given), for which, in data set [1], the Activity entry is listed as “Non-Toxic”. Besides, in data set [2], the outcome was inactive.
In the same order, the values of `CC1(C)Oc2ccc3ccc(=O)oc3c2CC1O` (stereo not given) [LOMATIN] are “Non-Toxic” and “inactive”.
As for `CC(C)(OC(=O)/C=C/c1ccc(O)cc1)C1Cc2c(ccc3ccc(=O)oc23)O1` (stereo not given), the Activity entry in data set [1] is given as “Non-Toxic”. Also, in data set [2], the result was inactive.
